Measured values from article PMC5826595 (Chemistry (Weinheim an der Bergstrasse, Germany), 2017).
Read-outs that look alike come from different tables or passages of the source.

Legend:
[1] = target: preformed Aβ40 aggregates (Homo sapiens, UniProt P05067); assay type: biochemical; conditions: metal-free and metal-treated conditions
[2] = TEAC assay in EtOH; assay type: biochemical; conditions: relative to Trolox
In short: (§1)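 Radical scavenging was measured by the test compound's quenching of pre-formed ABTS cation radicals (ABTS•⁺). The read-out was absorbance on a microplate reader, and capacity was expressed as Trolox equivalents.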

[3] = TEAC assay in M17 cell lysates; assay type: biochemical; conditions: relative to Trolox
In short: as §1

[4] = target: T1, metal-free Aβ40 monomer (Homo sapiens, UniProt P05067); assay: 2D SOFAST-HMQC NMR with metal-free monomeric Aβ40; assay type: binding; conditions: [Aβ40] 80 μM; compound 800 μM (10 equiv); pH 7.4; 10 °C
In short: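 Uniformly ¹⁵N-labeled monomeric Aβ40 (80 μM) with test compound at 0 or 800 μM in 20 mM phosphate buffer, pH 7.4, 50 mM NaCl, 7 % (v/v) D₂O, at 10 °C. 2D ¹H–¹⁵N SOFAST-HMQC spectra were recorded at 900 MHz with a cryogenic probe. Per-residue chemical shift perturbations were plotted against the average CSP with standard deviation; unresolved residues were excluded.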

[5] = target: Aβ40 (Homo sapiens, UniProt P05067); assay type: biochemical; conditions: inhibition experiment; vs compound-free and L2-b1-treated conditions
[6] = target: Aβ42 (Homo sapiens, UniProt P05067); assay type: biochemical; conditions: inhibition experiment; vs compound-free and L2-b1-treated conditions
In short: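 Aβ42 (25 μM) was incubated with test compound (50 μM), either metal-free or with CuCl2 or ZnCl2 (25 μM). Cu samples were at pH 6.6; metal-free and Zn samples at pH 7.4. Incubation was at 37 °C with constant agitation. Size distribution was read by gel/Western blot with anti-Aβ antibody 6E10, and morphology by TEM of the same samples.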

[7] = target: preformed Aβ42 aggregates (Homo sapiens, UniProt P05067); assay type: biochemical; conditions: metal-free and metal-treated conditions
[8] = tested on: SK-N-BE(2)-M17 (M17) cells; assay: Viability of cells treated with metal-free Aβ or metal–Aβ followed by compound; assay type: cell-based, human; conditions: [Aβ] 10 μM, [CuCl2 or ZnCl2] 10 μM, [L2-b2] 20 μM, MTT
In short: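 SK-N-BE(2)-M17 neuroblastoma cells were first exposed to metal-free Aβ40 or Aβ42, or to Aβ premixed with CuCl2 or ZnCl2. Test compound was added afterwards. Viability was measured by MTT absorbance on a microplate reader and expressed as % of cells given DMSO only (0–1 %, v/v).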

[9] = target: T2, metal-free Aβ40 (Homo sapiens, UniProt P05067); assay: ESI-MS of metal-free Aβ40 incubated with compound; assay type: binding; conditions: [Aβ40] 10 μM; [L2-b2] 50 μM; pH 7.5; 37 °C; 6 h
[10] = target: Cu^II–Aβ40 (Homo sapiens, UniProt P05067); assay: nESI-MS and MS/MS of Aβ40 incubated with Cu^II and compound; assay type: biochemical; conditions: [Aβ40] 20 μM; [CuCl2] 20 μM; [L2-b2] 120 μM; pH 7.5; 37 °C; 30 min
[11] = target: T1, metal-free Aβ40 monomer; conditions: ref 4e; cited from earlier work
[12] = target: T2, metal-free Aβ40; conditions: ref 4b,f; cited from earlier work
[13] = tested on: metal-free Aβ and metal–Aβ; conditions: ref 4b,f; cited from earlier work

T1 sequence (P05067 672-711 limits assumed): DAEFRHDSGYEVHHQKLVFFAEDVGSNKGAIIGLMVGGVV
Sequence of preformed Aβ40 aggregates (P05067 672-711 limits assumed): as above
T2 sequence (P05067 672-711 limits assumed): as above
Sequence of Cu^II–Aβ40 (P05067 672-711 limits assumed): as above
Sequence of Aβ40 (P05067 672-711 limits assumed): as above
Sequence of Aβ42 (P05067 672-713 limits assumed): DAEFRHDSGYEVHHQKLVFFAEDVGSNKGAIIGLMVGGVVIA
Sequence of preformed Aβ42 aggregates (P05067 672-713 limits assumed): as above

SMILES: c1ccc(CNCc2ccccn2)nc1 [DPA1, bis(pyridin-2-ylmethyl)amine, reference compound]
- Disaggregation of preformed Aβ40 aggregates (gel/Western blot) [1]: could not detectably disaggregate preformed Aβ40 aggregates

SMILES: CN(C)c1ccc(CNCc2ccc(N(C)C)cn2)nc1 [DPA2, 6-((((5-(dimethylamino)pyridin-2-yl)methyl)amino)methyl)-N,N-dimethylpyridin-3-amine]
- Disaggregation of preformed Aβ40 aggregates (gel/Western blot) [1]: could not detectably disaggregate preformed Aβ40 aggregates

SMILES: CN(C)c1ccc(CNc2ccccc2)nc1 [L2-b1, N,N-dimethyl-6-((phenylamino)methyl)pyridin-3-amine]
- Disaggregation of preformed Aβ40 aggregates (gel/Western blot) [1]: could not detectably disaggregate preformed Aβ40 aggregates
- TEAC value [2]: 0.8 ± 0.1
- TEAC value [3]: 0.7 ± 0.1
- Interaction with metal-free Aβ40 monomer (CSP) [4]: weak interactions with metal-free Aβ

SMILES: CN(C)c1ccc(NCc2ccc(N(C)C)cn2)cc1 [L2-b2, N^1-((5-(dimethylamino)pyridin-2-yl)methyl)-N^4,N^4-dimethylbenzene-1,4-diamine]
- Morphology of resultant Aβ40 aggregates (TEM) [5]: more amorphous aggregates and/or smaller fibrils
- Morphology of resultant Aβ42 aggregates (TEM) [6]: more amorphous aggregates and/or smaller fibrils
- Disaggregation of preformed Aβ40 aggregates (gel/Western blot) [1]: displayed various-sized peptide aggregates to different degrees
- Disaggregation of preformed Aβ42 aggregates (gel/Western blot) [7]: dismantle preformed metal-free and metal-treated Aβ42 aggregates
- Effect on toxicity triggered by metal-free Aβ and metal–Aβ in living cells [8]: possibly alleviate toxicity triggered by metal-free Aβ and metal–Aβ in living cells
- TEAC value [2]: 1.9 ± 0.1
- TEAC value [3]: 1.1 ± 0.1
- Interaction with metal-free Aβ40 monomer (CSP) [4]: weak interactions with metal-free Aβ
- Interaction with metal-free Aβ (ESI-MS) [9]: forming a covalent adduct of Aβ–cationic imine
- Mass loss of Aβ40 compared to apo Aβ40 (degraded Aβ) [10]: 89.1 (± 0.1) Da

SMILES: CN(C)c1ccc(NCc2ccccn2)cc1 [L2-b, N^1,N^1-dimethyl-N^4-(pyridin-2-ylmethyl)benzene-1,4-diamine]
- Interaction with metal-free Aβ40 monomer (CSP) [11]: weak interactions with metal-free Aβ
- Interaction with metal-free Aβ [12]: unable to interact with metal-free Aβ
- Reactivity toward metal-free Aβ and metal–Aβ aggregation pathways [13]: reactivity only for metal–Aβ species

SMILES: NCc1ccccn1 [PMA1, pyridin-2-yl-methanamine, reference compound]
- Disaggregation of preformed Aβ40 aggregates (gel/Western blot) [1]: could not detectably disaggregate preformed Aβ40 aggregates

SMILES: CN(C)c1ccc(CN)nc1 [PMA2, 6-(aminomethyl)-N,N-dimethylpyridin-3-amine, reference compound]
- Disaggregation of preformed Aβ40 aggregates (gel/Western blot) [1]: could not detectably disaggregate preformed Aβ40 aggregates
